Results of several laboratories.
Target: Mitogen-activated protein kinase 9 (MAPK9, Homo sapiens, UniProt P45984)

C[C@H]1CC[C@H](n2c3cnccc3c3cnc(Nc4ccc5c(n4)CCN(C(=O)CO)C5)nc32)CC1
remaining binding (binding, competition with immobilised ligand; 1 µM): 2.6%

COc1ccc2oc(-c3ccc4nc(N)oc4c3)c/c(=N\c3ccccc3NC(=O)CCN)c2c1
remaining binding (binding; 1 µM): 98%

Cc1ccc(NC(=O)c2ccnc(C(F)(F)F)c2)cc1-c1cc(OCCO)nc(N2CCOCC2)c1
remaining binding (binding, competition with immobilised ligand; 1 µM): 83%

C1=C/COCc2cc(ccc2OCCN2CCCC2)Nc2nccc(n2)-c2cccc(c2)COC/1
remaining signal (cell-free assay; 0.1 µM): 47%

N#Cc1ccc(NC(=O)Nc2ccccc2)cc1
remaining binding (cell-free assay, competition with immobilised ligand; 25 µM): 100%

C=CC(=O)N1CCC[C@@H](n2nc(-c3ccc(Oc4ccccc4)cc3)c3c(N)ncnc32)C1
inhibition (enzyme activity, inhibitor; 1 µM): 21%

C#Cc1cnc(Nc2ccnc(CO)c2)nc1Nc1ccccc1S(C)(=O)=NC#N (stereo not drawn)
remaining signal (cell-free assay; 1 µM): 58%

CCCCC(=O)Nc1ccc(-c2ccc3ncn(CCC)c(=O)c3c2)cn1
remaining binding (binding, competition with immobilised ligand; 0.5 µM): 68%

C=CC(=O)N1CCC([C@@H]2CCNc3c(C(N)=O)c(-c4ccc(Oc5ccccc5)cc4)nn32)CC1
inhibition (enzyme activity, inhibitor; 1 µM): 0%
